# Test results published in ChEMBL document CHEMBL3352234, “Discovery of furan-2-carbohydrazides as orally active glucagon receptor antagonists” (Bioorg Med Chem Lett, 2014).
# The source made the active and inactive calls. The rule behind the calls is not given here.
# Key:
# [1] = target: Glucagon receptor (Rattus norvegicus) (UniProt P30082); assay: Displacement of [125I]glucagon from glucagon receptor in rat hepatocyte membranes at 10 uM after 30 mins by gamma-counting; format: cell membranes
# Sequence of Glucagon receptor (Rattus norvegicus) (P30082 whole entry): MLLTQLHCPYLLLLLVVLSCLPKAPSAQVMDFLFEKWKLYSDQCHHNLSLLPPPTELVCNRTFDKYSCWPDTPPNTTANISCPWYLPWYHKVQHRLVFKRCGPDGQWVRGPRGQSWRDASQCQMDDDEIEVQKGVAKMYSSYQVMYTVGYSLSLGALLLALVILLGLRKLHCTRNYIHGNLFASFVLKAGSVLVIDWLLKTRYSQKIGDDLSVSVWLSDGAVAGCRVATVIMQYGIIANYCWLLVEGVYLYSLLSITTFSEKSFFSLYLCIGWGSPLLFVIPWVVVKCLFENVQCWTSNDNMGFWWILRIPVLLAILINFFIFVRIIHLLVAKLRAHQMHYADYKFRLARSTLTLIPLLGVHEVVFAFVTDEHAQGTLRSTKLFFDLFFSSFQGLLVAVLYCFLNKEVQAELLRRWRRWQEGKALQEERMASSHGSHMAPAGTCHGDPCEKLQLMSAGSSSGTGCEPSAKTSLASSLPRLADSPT
# Procedure, shortened: (§1)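 Rat liver was homogenized in 20 volumes of 50 mM Tris–HCl (pH 7.2) and the membrane pellet collected by two 30,000g spins of 15 min each. Membranes were resuspended in Tris–HCl pH 7.2 with 1 mg/mL BSA and 0.1 mg/mL bacitracin. Incubation was with [125I]glucagon (final 50 pM) at 25 °C for 30 min, then filtration onto PEI-treated GF/C filters and gamma counting. Inhibition is relative to binding without compound, after subtracting nonspecific binding with excess glucagon. Run in duplicate.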
# Glucagon receptor [2] = target: T1, Glucagon receptor (Rattus norvegicus, UniProt P30082); assay: Displacement of [125I]glucagon from glucagon receptor in rat hepatocyte membranes after 30 mins by gamma-counting; format: cell membranes; procedure, shortened: as §1
# T1 sequence (P30082 whole entry): as above
# Glucagon receptor [3] = target: T1, Glucagon receptor; assay: Inhibition of glucagon-induced glucagon receptor-mediated cAMP production in rat hepatocytes after 15 mins by cAMP dynamic2 assay; format: functional, cell-based, Hepatocyte
# Procedure, shortened: (§2)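 Hepatocytes were suspended in HCM medium, seeded on collagen-coated wells and incubated for 5 h. Compound in DMEM with 20 mM HEPES, 0.1% BSA and 0.5 mM IBMX was preincubated for 15 min at room temperature. Glucagon was then added for 5 min at room temperature. Cells were lysed with 0.5 M HCl for 10 min and neutralized with Tris–HCl pH 8.0. Supernatant cAMP was quantified with the cAMP dynamic2 kit.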
# [4] = Inhibition of glucagon-induced glucagon receptor-mediated cAMP production in dog hepatocytes after 15 mins by cAMP dynamic2 assay; format: cell-based; settings: Canis lupus familiaris, Hepatocyte, 0.25 h; procedure, shortened: as §2
# Glucagon receptor [5] = target: Glucagon receptor (Homo sapiens, UniProt P47871); assay: Inhibition of glucagon-induced glucagon receptor-mediated cAMP production in human hepatocytes after 15 mins by cAMP dynamic2 assay; format: functional, cell-based, Hepatocyte; procedure, shortened: as §2
# Sequence of Glucagon receptor (Homo sapiens, UniProt P47871) (P47871 whole entry): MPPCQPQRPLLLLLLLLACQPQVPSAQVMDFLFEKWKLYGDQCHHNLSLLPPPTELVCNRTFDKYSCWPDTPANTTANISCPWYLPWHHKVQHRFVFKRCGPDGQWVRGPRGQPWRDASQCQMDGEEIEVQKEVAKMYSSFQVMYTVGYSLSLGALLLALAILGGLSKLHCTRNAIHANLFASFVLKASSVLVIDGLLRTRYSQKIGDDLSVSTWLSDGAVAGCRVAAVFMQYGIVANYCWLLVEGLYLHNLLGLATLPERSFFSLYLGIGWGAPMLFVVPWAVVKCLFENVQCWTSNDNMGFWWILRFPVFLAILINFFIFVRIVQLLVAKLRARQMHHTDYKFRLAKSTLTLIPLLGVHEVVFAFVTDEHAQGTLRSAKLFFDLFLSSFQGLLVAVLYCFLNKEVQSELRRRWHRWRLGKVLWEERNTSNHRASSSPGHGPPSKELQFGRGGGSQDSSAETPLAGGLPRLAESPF
# [6] = target: Glucagon-like peptide 1 receptor (Homo sapiens, UniProt P43220); assay: Inhibition of GLP-1R (unknown origin)
# Sequence of Glucagon-like peptide 1 receptor (P43220 whole entry): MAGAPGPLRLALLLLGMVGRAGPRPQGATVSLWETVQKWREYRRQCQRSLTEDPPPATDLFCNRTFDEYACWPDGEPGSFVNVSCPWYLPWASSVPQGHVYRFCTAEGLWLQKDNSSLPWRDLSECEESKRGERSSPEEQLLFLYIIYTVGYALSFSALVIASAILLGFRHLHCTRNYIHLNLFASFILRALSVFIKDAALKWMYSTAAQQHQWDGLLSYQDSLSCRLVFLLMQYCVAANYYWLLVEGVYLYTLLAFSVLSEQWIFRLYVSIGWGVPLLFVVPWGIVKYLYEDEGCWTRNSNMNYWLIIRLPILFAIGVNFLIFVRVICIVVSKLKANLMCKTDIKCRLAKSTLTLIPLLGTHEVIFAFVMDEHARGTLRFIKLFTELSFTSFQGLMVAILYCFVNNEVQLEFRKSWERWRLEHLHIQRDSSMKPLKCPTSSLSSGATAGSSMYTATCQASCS
# [7] = target: Voltage-gated inwardly rectifying potassium channel KCNH2 (Homo sapiens, UniProt Q12809); assay: Inhibition of human ERG
# Sequence of Voltage-gated inwardly rectifying potassium channel KCNH2 (Q12809 whole entry): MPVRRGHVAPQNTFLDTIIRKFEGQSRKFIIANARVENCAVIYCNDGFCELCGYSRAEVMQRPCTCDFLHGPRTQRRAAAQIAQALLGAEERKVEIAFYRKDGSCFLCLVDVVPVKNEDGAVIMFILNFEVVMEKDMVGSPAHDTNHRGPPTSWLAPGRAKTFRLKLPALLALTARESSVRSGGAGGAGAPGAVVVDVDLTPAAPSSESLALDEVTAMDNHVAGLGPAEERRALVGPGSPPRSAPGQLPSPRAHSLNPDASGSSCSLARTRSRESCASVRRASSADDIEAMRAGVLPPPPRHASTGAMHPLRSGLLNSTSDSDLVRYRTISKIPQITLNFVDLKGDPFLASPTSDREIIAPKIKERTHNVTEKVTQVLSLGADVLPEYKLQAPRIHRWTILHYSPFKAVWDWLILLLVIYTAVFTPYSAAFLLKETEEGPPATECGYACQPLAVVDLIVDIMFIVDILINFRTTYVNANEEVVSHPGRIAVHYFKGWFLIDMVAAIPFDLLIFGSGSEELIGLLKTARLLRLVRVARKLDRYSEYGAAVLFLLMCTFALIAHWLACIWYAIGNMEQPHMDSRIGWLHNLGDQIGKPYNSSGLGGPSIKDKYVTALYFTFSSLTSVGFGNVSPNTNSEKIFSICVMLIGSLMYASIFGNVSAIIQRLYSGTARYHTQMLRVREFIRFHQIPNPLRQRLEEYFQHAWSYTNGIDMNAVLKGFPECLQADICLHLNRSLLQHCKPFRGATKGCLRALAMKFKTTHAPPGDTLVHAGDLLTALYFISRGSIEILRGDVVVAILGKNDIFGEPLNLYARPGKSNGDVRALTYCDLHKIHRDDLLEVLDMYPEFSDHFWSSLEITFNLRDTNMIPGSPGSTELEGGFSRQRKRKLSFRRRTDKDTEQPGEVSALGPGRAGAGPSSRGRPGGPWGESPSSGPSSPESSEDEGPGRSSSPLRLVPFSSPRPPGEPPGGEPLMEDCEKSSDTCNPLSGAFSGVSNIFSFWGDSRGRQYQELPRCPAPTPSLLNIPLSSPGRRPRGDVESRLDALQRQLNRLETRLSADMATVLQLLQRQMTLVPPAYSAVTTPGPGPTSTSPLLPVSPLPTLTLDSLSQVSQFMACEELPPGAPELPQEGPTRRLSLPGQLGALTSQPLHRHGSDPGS
# [8] = Inhibition of sodium channel site 2 (unknown origin); set-up: species or system Homo sapiens
# Rattus norvegicus [9] = assay: Half life in rat at 1 mg/kg, iv; format: ADME, organism-based; set-up: dose 1 mg/kg, route intravenous; settings: in vivo
# Rattus norvegicus [10] = assay: Volume of distribution at steady state in rat at 1 mg/kg, iv; format: ADME, organism-based; set-up: dose 1 mg/kg, route intravenous; settings: in vivo
# [11] = Cmax in rat at 1 mg/kg, po; format: ADME, organism-based; set-up: dose 1 mg/kg, route oral; settings: in vivo
# [12] = Half life in rat at 1 mg/kg, po; format: ADME, organism-based; set-up: dose 1 mg/kg, route oral; settings: in vivo
# [13] = Oral bioavailability in rat at 1 mg/kg; format: ADME, organism-based; settings: in vivo
# Rattus norvegicus [14] = assay: Inhibition of glucagon-induced glucose elevation in rat at 30 mg/kg, po administered 30 mins prior challenge measured up to 6 hrs; format: functional, organism-based; set-up: dose 30 mg/kg
# Procedure, shortened: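 Normal rats were dosed orally 30 min before an intravenous glucagon challenge, with blood sampled afterwards for glucose. Values are mean ± SEM, n = 6 per group; Dunnett multiple comparison test.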
# Rattus norvegicus [15] = assay: Inhibition of glucagon-induced glucose elevation in normal rat at 30 mg/kg, po administered 30 mins prior challenge measured up to 6 hrs
inhibition [1],IC50 (Glucagon receptor [2]) [nM],SMILES,other results
,430,O=C(NNC(=O)c1occ(-c2ccccc2)c1-c1ccccc1)c1ccc(O)c(Cl)c1,
,270,O=C(NNC(=O)c1occ(-c2ccccc2)c1-c1ccccc1)c1ccc(O)c(Br)c1,
,9500,COc1cc(C(=O)NNC(=O)c2occ(-c3ccccc3)c2-c2ccccc2)ccc1O,
,970,O=C(NNC(=O)c1occ(-c2ccccc2)c1-c1ccccc1)c1ccc(O)nc1,
21%,,O=C(NNC(=O)c1occ(-c2ccccc2)c1-c1ccccc1)c1cccc(O)c1,
,87,O=C(NNC(=O)c1occ(-c2ccccc2)c1-c1ccccc1)c1ccc(O)c([N+](=O)[O-])c1,
,1400,O=C(NNC(=O)c1occ(-c2ccccc2)c1-c1ccccc1)c1ccc(O)c(F)c1,
57%,,O=C(NNC(=O)c1occ(-c2ccccc2)c1-c1ccccc1)c1ccc(O)c(O)c1,

# Continued, molecule first:
SMILES,inhibition [1],IC50 (Glucagon receptor [2]) [nM],other results
COc1ccc(C(=O)NNC(=O)c2occ(-c3ccccc3)c2-c2ccccc2)cc1,inactive,,
O=C(NNC(=O)c1occ(-c2ccccc2)c1-c1ccccc1)c1ccc(O)c(-c2ccccc2)c1,,> 10000,
O=C(NNC(=O)c1occ(-c2ccccc2)c1-c1ccccc1)c1ccc(O)cc1,65%,9500,
CCCCCc1ccc(-c2ccoc2C(=O)NNC(=O)c2ccc(O)c([N+](=O)[O-])c2)cc1,,,IC50 (Glucagon receptor [3]): 5.3 nM; IC50 [4]: 183 nM; IC50 (Glucagon receptor [5]): 292 nM; IC50 [6]: > 1000 nM; IC50 [7]: > 1000 nM; IC50 [8]: > 1000 nM; t1/2 (Rattus norvegicus [9]): 5.9 h; Vdss (Rattus norvegicus [10]): 0.59 L/kg; Cmax [11]: 411 ng/mL; half-life [12]: 366 min; bioavailability [13]: 37%; inhibition (Rattus norvegicus [14]): Active; inhibition (Rattus norvegicus [15]): Active
O=C(NNC(=O)c1occ(-c2ccccc2)c1-c1ccccc1)c1ccco1,50%,,
O=C(NNC(=O)c1occ(-c2ccccc2)c1-c1ccccc1)c1ccccc1,42%,,
O=C(NNC(=O)c1cc(-c2ccccc2)co1)c1ccoc1,6%,,
O=C(NNC(=O)c1occ(-c2ccccc2)c1-c1ccccc1)c1ccoc1,73%,,
O=C(O)c1ccc(C(=O)NNC(=O)c2occ(-c3ccccc3)c2-c2ccccc2)cc1,61%,,
